Source: PubChem BioAssay
MEKK2 WT-MEK5 = raises or lowers MEK5 binding to wildtype human MEKK2 PB1 domain; hit rate 1.1% among 290,000; bead flow cytometry, Alexa488-MEK5 binding to MEKK2 WT; actives lie on both sides; binding response (% of control), % at 10 µM; in the data active = binding response below about 67% or above about 130%
ATG4B inhibitor = ATG4B (human) cysteine protease inhibition; Q9Y4P1; hit rate 0.51% among 340,000; AID 504462; inhibition, % at 8.33 µM; ATG4B cleavage of LC3-PLA2, NBD-HPC fluorescence, 1 h; in the data active = inhibition above about 40%
Target sequence (Q9Y4P1 whole entry, looked up): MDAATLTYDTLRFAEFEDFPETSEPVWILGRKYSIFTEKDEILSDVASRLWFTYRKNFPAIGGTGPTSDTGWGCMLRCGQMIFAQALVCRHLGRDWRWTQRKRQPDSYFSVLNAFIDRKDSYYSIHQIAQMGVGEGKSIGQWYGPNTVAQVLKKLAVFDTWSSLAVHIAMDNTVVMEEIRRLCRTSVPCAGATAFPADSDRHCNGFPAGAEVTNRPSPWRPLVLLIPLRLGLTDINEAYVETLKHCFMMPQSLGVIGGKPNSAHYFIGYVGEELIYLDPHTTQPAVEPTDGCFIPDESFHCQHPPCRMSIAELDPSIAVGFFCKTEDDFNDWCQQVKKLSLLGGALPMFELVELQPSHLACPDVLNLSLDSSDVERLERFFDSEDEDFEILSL
Beta2AR agonist = activates human beta-2 adrenergic receptor causing internalization | P07550 | Am2.2-beta2AR cells, FAP receptor internalization, flow cytometry | response, % (concentration not given with the values) | hit rate 0.43% among 340,000 | AID 504454;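 active = response above a set limit, near 3 SD of response in nonfluorescent compounds, cut at about 42% in these data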
MEKK3 PB1 HTS = modulators (inhibitors or enhancers) of MEK5 binding to human MEKK3 PB1 domain | bead-based flow cytometry, Alexa488-MEK5 binding to MEKK3; actives lie on both sides; 0 = blocked by unlabeled MEK5, 100 = vehicle | AID 1529 | binding response (% of control), % at 10 µM | hit rate 1.4% among 290,000 | Q99759;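 active = binding response more than 3 SD above or below the average of its plate-row segment, actives on both sides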;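 also: Alexa488 bead fluorescence after subtracting the streptavidin-only scavenger bead signal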
MEKK2mut PB1 HTS = signal of MEK5 binding to mutant human MEKK2 PB1 domain; bead flow cytometry, Alexa488-MEK5 binding to MEKK2 mutant; percent response, % at 10 µM; hit rate 0.35% among 290,000; AID 1530; in the data active = percent response above about 24%, passing the limit was not always enough
Dynein transport = dynein cargo transport inhibition. z-score, hits read low. hit rate 0.47% among 220,000. 3617.4 mouse cells, GR-EGFP nuclear translocation imaging; test concentration mostly 20 µM; stimulated with dexamethasone, 1 µM; stronger effect = lower value. AID 1381;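 active = plate z-score of nuclear minus cytoplasmic receptor signal below a set negative limit, without overly bright fluorescence or cell loss, cut at about -3.5 in these data, passing the limit was not always enough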;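 also: z-score of nuclear minus cytoplasmic ring GR-EGFP intensity difference per well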
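Buffer or medium: Induction medium lacking tetracycline, stripped serum | Also added: Dexamethasone agonist, 1.0 µM final, for 30 min | Timing: 48 h induction, 1 h compound, 30 min dex at 37 °C | Detection: Formaldehyde fixation, Hoechst nuclear stain, 10x automated fluorescence imaging | Measure: Nuclear versus cytoplasmic GR-EGFP signal, averaged per well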
MEKK2wt confirm = raises or lowers MEK5 binding to wildtype human MEKK2, retest. AID 1892. hit rate 2.4% among 5,900. binding response (% of control), % at 10 µM. shares compounds with MEKK3 PB1 HTS. bead flow cytometry, Alexa488-MEK5 binding to MEKK2 WT; actives lie on both sides; in the data active = binding response below about 16% or above about 210%; inactive = in between
MEKK2mut-MEK5 = signal of MEK5 binding to mutant human MEKK2, retest | shares compounds with MEKK3 PB1 HTS | bead flow cytometry, Alexa488-MEK5 binding to MEKK2 mutant | percent response, % at 10 µM | hit rate 2% among 5,900 | AID 1893; in the data active = percent response mostly above about 71%, no sharp cut-off; inactive = mostly below about 38%;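 also: higher means compound restores mutant binding toward wildtype level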
MEKK3 confirm = MEKK3-MEK5 PB1 inhibition, single concentration confirmation; shares compounds with MEKK3 PB1 HTS; bead flow cytometry, Alexa488-MEK5 binding to MEKK3; stronger effect = lower value; binding response (% of control), % at 10 µM; hit rate 1.8% among 5,900; AID 1894;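 active = binding response below 72% of control, or above a set upper limit, though filed actives all read lower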;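 also: 100% = DMSO only wells and 0% = binding blocked by excess unlabeled MEK5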
An asterisk follows results filed as active; . = no result shown; [ ] = dose if it differs, or a comment. In the library only some 2.9% were active in any assay of this set; here they are far more common.

SMILES	MEKK2 WT-MEK5	ATG4B inhibitor	Beta2AR agonist	MEKK3 PB1 HTS	MEKK2mut PB1 HTS	Dynein transport	MEKK2wt confirm	MEKK2mut-MEK5	MEKK3 confirm
CC1CCCC(NC(=O)COC(=O)Cc2ccc(Br)cc2)C1C (stereo unspecified)	92	6	-5	100	-5	-0.75	.	.	.
O=C(O/C(=C/c1ccccc1)C(F)(F)F)c1ccccc1	.	-2	-6	.	.	.	.	.	.
Cc1ccc(S(=O)(=O)NCC(c2ccco2)S(=O)(=O)c2ccccc2)cc1 (stereo unspecified)	.	-8	-6	.	.	.	.	.	.
O=[N+]([O-])c1cccc(-c2nnn(C34CC5CC(CC(C5)C3)C4)n2)c1	109	-6	-7	105	7	0.31	.	.	.
CSc1nc2ccccc2n1Cc1cccc([N+](=O)[O-])c1	108	4	-2	152*	1	1.2	100	-5	103
O=S(=O)(c1ccc(N2CCOCC2)cc1)N1CCOCC1	107	-8	-4	104	5	1.5	.	.	.
CN(c1ccccc1)S(=O)(=O)c1cccc(C(=O)NC2CCCC2)c1	.	-3	-7	.	.	.	.	.	.
O=C(c1nn(Cc2ccccc2)c(=O)c2ccccc12)N1CCc2ccccc2C1	98	20	-3	96	-2	0.86	.	.	.
Cc1ccc(C(=O)Nn2c(O)c(C=C3N=c4ccccc4=N3)sc2=S)cc1	39*[inhibitor]	10	6	72	-6	-0.9	39	-30	91
CN(Cc1ccccc1)C(=O)c1[nH]cnc1C(=O)Nc1ccon1	.	3	-8	.	.	.	.	.	.
CCOc1ccccc1C(=O)NCC(=O)NNC(=O)CN(C)S(=O)(=O)c1ccc(Cl)cc1	.	4	4	.	.	.	.	.	.
C/C(=N\Nc1cc(C(F)(F)F)ccc1Cl)c1ccncc1	103	2	-1	104	1	.	.	.	.
COc1ccccc1NC(=O)CN1CCN(CC(=O)Nc2ccc3c(c2)OCCO3)CC1	112	-12	-3	106	24*	0.13	112	15	104
COc1ccc2sc(N(CCCN(C)C)C(=O)c3ccc(S(=O)(=O)N(C)Cc4ccccc4)cc3)nc2c1	.	18	15	.	.	.	.	.	.
O=C1N=c2ccccc2=C1c1[nH]c(=S)[nH]c1O	106	-2	-4	66*[inhibitor]	2	1.1	110	9	103
Cc1cc(Cl)c(S(=O)(=O)N2CCN(c3ccccn3)CC2)cc1OCC(N)=O	107	-10	-15	104	8	-0.93	.	.	.
O=C(NCc1ccccc1)c1ccc(N2C(=O)C3CCCCC3C2=O)cc1 (stereo unspecified)	105	-4	4	142*	1	-0.19	104	5	106
CCCCNCc1cc(Br)c(OCc2cccs2)c(OC)c1	136*	-9	5	95	21	-0.96	123	8	100
COc1nc(C)nc2c1ccc1ccccc12	104	-5	0	136*	2	0.13	98	-4	104
COc1ccc(N=C/C=C2\C=C(c3ccccc3)OC(C)(C)O2)cc1	111	2	29	104	7	-0.92	.	.	.
O=C(NC1CCCCC1)C(c1cccnc1)N(C(=O)c1csnn1)C1CCCC1 (stereo unspecified)	109	-6	3	116	3	0.072	.	.	.
COCc1cc(N2CCN(c3ccccc3F)CC2)nc(-c2ccccc2)n1	6.0*[inhibitor]	12	-8	4.0*[inhibitor]	-19	-0.51	103	-1	102
COc1ccc(CCNC(=O)c2cc3c(=O)n(C)c4ccccc4c3n2C)cc1OC	114	5	13	132*	31	-0.36	97	-6	96
CN(C)c1ccc(C(=O)/C=C/c2cccnc2)cc1	110	-4	10	104	7	.	.	.	.
Cc1cccc2sc(NC(=O)CN3C(=O)C4CC=CCC4C3=O)nc12 (stereo unspecified)	129	8	3	148*	8	0.36	104	3	108
SMILES	MEKK2 WT-MEK5	ATG4B inhibitor	Beta2AR agonist	MEKK3 PB1 HTS	MEKK2mut PB1 HTS	Dynein transport	MEKK2wt confirm	MEKK2mut-MEK5	MEKK3 confirm
CC(c1ccon1)N(C)C(=O)CCc1nnc(C2(c3ccc(Cl)cc3)CCC2)o1 (stereo unspecified)	76	2	8	78	-27	2.5	.	.	.
COc1ccc(NC(=O)N2CCCC2C(=O)NCc2ccc(C)cc2)cc1 (stereo unspecified)	114	-3	4	73*[inhibitor]	62*	0.37	101	0	104
Cc1cc2nc(-c3ccc(SCC(=O)Nc4ccc(S(=O)(=O)N5CCCC5)cc4)nc3)[nH]c2cc1C	105	27	25	132*	1	0.59	94	0	98
NC[C@H](Cc1ccccc1)NCCCCC1CCCCC1	.	4	-2	.	.	.	.	.	.
O=c1[nH]c(CSc2nnc(-c3ccncc3)n2Cc2ccco2)nc2ccccc12	95	-2	-7	97	-5	0.05	.	.	.
CCNC(=S)N(CCc1c(C)[nH]c2ccc(Cl)cc12)Cc1cccnc1	127	-12	7	106	29*	.	118	10	104
COc1ccc2[nH]c(C(=O)NCCCN3CCCC3=O)c(C)c2c1	97	3	-10	96	-8	.	.	.	.
COc1cc(/C=N/NC(=O)c2nc(-c3ccccc3)n(-c3ccccc3)n2)ccc1O	101	-16	1	102	2	0.9	.	.	.
O=C(Nn1c(O)c(C=C2N=c3ccccc3=N2)sc1=S)c1cccc(Cl)c1	49*[inhibitor]	0	-3	79	-4	-1.4	63	-21	95
N=c1n(CCN2CCCCC2)c2ccccc2n1CC(O)c1ccc(Cl)c(Cl)c1 (stereo unspecified)	142*	10	32	110	14	-3.3	153	18	103
Cc1ccc(CSCCNC(=O)c2ccccc2)cc1	102	-3	-2	100	0	1.9	.	.	.
Cc1cc(/C=C2\C(=O)NN(c3ccccc3)C2=O)c(C)n1-c1ccccc1O	32*[inhibitor]	4	-10	36*[inhibitor]	-13	1.4	97	-3	101
CCC1(C)OC(=O)N(CCCn2ccnc2C)C1(C)O (stereo unspecified)	121	-7	-2	123*	9	-1.4	102	1	97
